Each block holds one molecule with its values, some of them ahead of it. Active and inactive are the calls of the source. No cut-off for these calls is given here.
Tests used:
Cricetinae gen. sp. [1] = assay: Evaluated for its ability to reduce liver cholesterol esters(LCE) in cholesterol-fed hamsters.; assay type: functional, Cricetulus griseus
Summary of the method: (§1)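 Hamsters were fed a 0.5% cholesterol diet for 7 days with once-daily oral gavage dosing in 0.2 mL corn oil. Controls got the same diet and vehicle without drug. Livers were collected on day 7 and neutral lipids extracted. Cholesteryl ester content was measured by HPLC. Results are given as percent change in hepatic cholesteryl ester versus cholesterol-fed controls, or as ED50 in mg/kg/day.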

Cricetinae gen. sp. [2] = conditions: Cricetulus griseus; Liver; 10 mg/kg
Cricetinae gen. sp. [3] = assay: The compound was evaluated for percent reduction of liver cholesterol esters(LCE) in cholesterol-fed hamsters at 10 mg/Kg/day; assay type: functional, Cricetulus griseus; summary of the method: as §1
Cricetinae gen. sp. [4] = assay: The compound was evaluated for percent reduction of liver cholesterol esters(LCE) in cholesterol-fed hamsters at 2.5 mg/Kg/day; assay type: functional, Cricetulus griseus; summary of the method: as §1
[5] = Percent negation of rise in total serum cholesterol relative to control-fed 0.5% cholesterol for 7 days, At a dose of 0.1 mg/kg/day; assay type: ADME, organism-based; conditions: in vivo, 168 h
Summary of the method: (§2)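 Serum total cholesterol was measured in hamsters given 0.5% dietary cholesterol for 7 days with daily oral gavage dosing (0.2 mL corn oil vehicle). Controls were cholesterol-fed animals receiving vehicle without drug. Results are expressed as percent negation of the diet-induced rise in serum total cholesterol relative to these controls.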

[6] = The pharmacokinetics property percent negation of rise in liver cholesterol esters relative to control-fed 0.5% cholesterol for 7 days, At a dose of 0.03 mg/kg/day; assay type: ADME, organism-based; conditions: in vivo, 168 h; summary of the method: as §1
[7] = Percent negation of rise in total serum cholesterol relative to control-fed 0.5% cholesterol for 7 days, At a dose of 3 mg/kg/day; assay type: ADME, organism-based; conditions: in vivo, 168 h; summary of the method: as §2
[8] = The pharmacokinetics property percent negation of rise in liver cholesterol esters relative to control-fed 0.5% cholesterol for 7 days, At a dose of 0.3 mg/kg/day; assay type: ADME, organism-based; conditions: in vivo, 168 h; summary of the method: as §1
[9] = Percent negation of rise in total serum cholesterol relative to control-fed 0.5% cholesterol for 7 days, At a dose of 0.3 mg/kg/day; assay type: ADME, organism-based; conditions: in vivo, 168 h; summary of the method: as §2
[10] = Percent negation of rise in total serum cholesterol relative to control-fed 0.5% cholesterol for 7 days, At a dose of 1 mg/kg/day; assay type: ADME, organism-based; conditions: in vivo, 168 h; summary of the method: as §2
[11] = Percent negation of rise in total serum cholesterol relative to control-fed 0.5% cholesterol for 7 days, at a dose of 0.03 mg/kg/day; assay type: ADME, organism-based; conditions: in vivo, 168 h; summary of the method: as §2
[12] = The pharmacokinetics property percent negation of rise in liver cholesterol esters relative to control-fed 0.5% cholesterol for 7 days, At a dose of 1 mg/kg/day; assay type: ADME, organism-based; conditions: in vivo, 168 h; summary of the method: as §1
[13] = The pharmacokinetics property percent negation of rise in liver cholesterol esters relative to control-fed 0.5% cholesterol for 7 days, At a dose of 3 mg/kg/day; assay type: ADME, organism-based; conditions: in vivo, 168 h; summary of the method: as §1
[14] = The pharmacokinetics property percent negation of rise in liver cholesterol esters relative to control-fed 0.5% cholesterol for 7 days, At a dose of 0.1 mg/kg/day; assay type: ADME, organism-based; conditions: in vivo, 168 h; summary of the method: as §1
[15] = The pharmacokinetics property percent negation of rise in liver cholesterol esters relative to control-fed 0.5% cholesterol for 7 days, At a dose of 0.3 mg/kg/day; percent reduction was not statistically significant; assay type: ADME, organism-based; conditions: in vivo, 168 h; summary of the method: as §1
[16] = Percent negation of rise in total serum cholesterol relative to control-fed 0.5% cholesterol for 7 days, At a dose of 0.3 mg/kg/day; percent reduction was not statistically significant; assay type: ADME, organism-based; conditions: in vivo, 168 h; summary of the method: as §2
[17] = Percent negation of rise in total serum cholesterol relative to control-fed 0.5% cholesterol for 7 days, At a dose of 1 mg/kg/day; percent reduction was not statistically significant; assay type: ADME, organism-based; conditions: in vivo, 168 h; summary of the method: as §2
Cricetinae gen. sp. [18] = assay: The compound was evaluated for its ability to reduce liver cholesterol esters(LCE) in cholesterol-fed hamsters; NE=no effect at 100 mg/kg; assay type: functional, organism-based; design: dose 100 mg/kg; conditions: Cricetulus griseus; summary of the method: as §1
Cricetinae gen. sp. [19] = assay: The compound was evaluated for percent reduction of liver cholesterol esters(LCE) in cholesterol-fed hamsters at 3 mg/kg/day; assay type: functional, Cricetulus griseus; summary of the method: as §1

Compound: COc1ccc([C@@H]2[C@@H](CC[C@@H](O)c3ccccc3)C(=O)N2c2ccc(OC)cc2)cc1
ED50 (Cricetinae gen. sp. [1]): 5 mg/kg/day

Compound: CC[C@H](C)C(=O)O[C@H]1C[C@@H](C)C=C2C=C[C@H](C)[C@H](CC[C@@H]3C[C@@H](O)CC(=O)O3)[C@H]21
ED50 (Cricetinae gen. sp. [2]): No effect

Compound: O=C1[C@H](CCCc2ccc(F)cc2)[C@@H](c2ccc(O)cc2)N1c1ccc(F)cc1
ED50 (Cricetinae gen. sp. [1]): 2 mg/kg/day

Compound: COc1ccc(N2C(=O)[C@H](CC[C@H](O)c3ccccc3)[C@H]2c2ccc(O)cc2)cc1
ED50 (Cricetinae gen. sp. [1]): 0.3 mg/kg/day

Compound: CC(=O)Oc1ccc([C@@H]2[C@@H](CC[C@H](OC(C)=O)c3ccc(F)cc3)C(=O)N2c2ccc(F)cc2)cc1
ED50 (Cricetinae gen. sp. [1]): 0.06 mg/kg/day

Compound: COc1ccc(N2C(=O)[C@H](CCCc3ccccc3)[C@H]2c2ccc(O)cc2)cc1
ED50 (Cricetinae gen. sp. [1]): 5 mg/kg/day

Compound: COc1ccc([C@@H]2[C@@H](CC[C@H](O)c3ccccc3)C(=O)N2c2ccc(OC)cc2)cc1
ED50 (Cricetinae gen. sp. [1]): 0.9 mg/kg/day

Compound: O=C1[C@H](CCCc2ccccc2)[C@@H](c2ccc(O)cc2)N1c1ccc(O)cc1
Reduction (Cricetinae gen. sp. [3]): -68%

Compound: CCC(CC(CC)c1ccc(C[N+](C)(C)C)cc1)c1ccccc1.[Cl-] (configuration not stated)
% reduction (Cricetinae gen. sp. [4]): -96

Compound: COc1ccc(N2C(=O)[C@H](CC[C@@H](O)c3ccccc3)[C@H]2c2ccc(O)cc2)cc1
ED50 (Cricetinae gen. sp. [1]): 3 mg/kg/day

Compound: COc1ccc([C@@H]2[C@@H](CCCc3ccc(O)cc3)C(=O)N2c2ccc(OC)cc2)cc1
Reduction (Cricetinae gen. sp. [3]): -16%

Compound: COc1ccc([C@@H]2[C@@H](CCCc3ccccc3)C(=O)N2c2ccc(O)cc2)cc1
Reduction (Cricetinae gen. sp. [3]): -78%

Compound: CC1CC[C@@]2(OC1)O[C@H]1C[C@H]3[C@@H]4CC[C@H]5C[C@@H](O[C@@H]6O[C@@H](CO)[C@@H](O[C@@H]7O[C@@H](COC(=O)Nc8ccccc8F)[C@@H](OC(=O)Nc8ccccc8F)[C@H](O)[C@@H]7O)[C@H](O)[C@@H]6O)CC[C@]5(C)[C@H]4C(=O)C[C@]3(C)[C@H]1[C@@H]2C (some centres not stated)
ED50 (Cricetinae gen. sp. [1]): 0.025 mg/kg/day

Negation [5]: -37% | Negation [6]: -39% | Negation [7]: -100% | Negation [8]: -96% | Negation [9]: -72% | Negation [10]: -100% | Negation [11]: -23% | Negation [12]: -100% | Negation [13]: -100% | Negation [14]: -87%
Compound: O=C1[C@H](CC[C@H](O)c2ccc(F)cc2)[C@@H](c2ccc(O)cc2)N1c1ccc(F)cc1 [EZETIMIBE]
ED50 (Cricetinae gen. sp. [1]): 0.04 mg/kg/day

Compound: CC1CC[C@@]2(OC1)O[C@H]1C[C@H]3[C@@H]4CC[C@H]5C[C@@H](O[C@@H]6O[C@@H](CO)[C@@H](O[C@@H]7O[C@@H](COC(=O)Nc8ccccc8F)[C@@H](OC(=O)Nc8ccccc8F)[C@H](O)[C@@H]7O)[C@H](O)[C@@H]6O)CC[C@]5(C)[C@H]4CC(=O)[C@]3(C)[C@H]1[C@@H]2C (some centres not stated)
ED50 (Cricetinae gen. sp. [1]): 0.07 mg/kg/day

Negation [15]: Not Active | Negation [16]: Not Active | Negation [17]: Not Active | Negation [7]: -76% | Negation [13]: -68%
Compound: COc1ccc([C@@H]2[C@@H](CCCc3ccccc3)C(=O)N2c2ccc(OC)cc2)cc1 [SCH-48461]
ED50 (Cricetinae gen. sp. [1]): 2.2 mg/kg/day

Compound: COc1ccc(N2C(=O)[C@H](CCC(=O)c3ccccc3)[C@H]2c2ccc(O)cc2)cc1
ED50 (Cricetinae gen. sp. [1]): 3 mg/kg/day

Compound: O=C1[C@H](C/C=C/c2ccc(F)cc2)[C@@H](c2ccc(O)cc2)N1c1ccc(F)cc1
ED50 (Cricetinae gen. sp. [1]): 2.5 mg/kg/day

Compound: CC(=O)Oc1ccc([C@@H]2[C@@H](CC[C@@H](OC(C)=O)c3ccc(F)cc3)C(=O)N2c2ccc(F)cc2)cc1
ED50 (Cricetinae gen. sp. [1]): 1.5 mg/kg/day

Compound: Cc1ccc(C)c(OCCCC(C)(C)C(=O)O)c1
ED50 (Cricetinae gen. sp. [18]): inactive

Compound: COc1ccc(N2C(=O)[C@H](CCCc3ccc(O)cc3)[C@H]2c2ccc(O)cc2)cc1
Reduction (Cricetinae gen. sp. [3]): -64%

Compound: COc1ccc([C@@H]2[C@@H](CCC(=O)c3ccccc3)C(=O)N2c2ccc(OC)cc2)cc1
ED50 (Cricetinae gen. sp. [1]): 2 mg/kg/day

Compound: O=C(CC[C@H]1C(=O)N(c2ccc(F)cc2)[C@@H]1c1ccc(O)cc1)c1ccc(F)cc1
ED50 (Cricetinae gen. sp. [1]): 0.3 mg/kg/day

Compound: COc1ccc([C@@H]2[C@@H](CCCc3ccc(F)cc3)C(=O)N2c2ccc(F)cc2)cc1
ED50 (Cricetinae gen. sp. [1]): 0.7 mg/kg/day

Compound: O=C1[C@H](CC[C@@H](O)c2ccc(F)cc2)[C@@H](c2ccc(O)cc2)N1c1ccc(F)cc1
ED50 (Cricetinae gen. sp. [1]): 0.8 mg/kg/day

Compound: O=C(CC[C@H]1C(=O)N(c2ccc(F)cc2)[C@@H]1c1ccc(OCc2ccccc2)cc1)c1ccc(F)cc1
Reduction (Cricetinae gen. sp. [19]): -96%

Compound: O=C1[C@H](CC[C@H](O)c2ccc(F)cc2)[C@@H](c2ccc(OCc3ccccc3)cc2)N1c1ccc(F)cc1
ED50 (Cricetinae gen. sp. [1]): 0.1 mg/kg/day

From ChEMBL document CHEMBL1131497, “Discovery of 1-(4-fluorophenyl)-(3R)-[3-(4-fluorophenyl)-(3S)-hydroxypropyl]-(4S)-(4 -hydroxyphenyl)-2-azetidinone (SCH 58235): a designed, potent, orally active inhibitor of cholesterol absorption” (J Med Chem, 1998)
